Bioassay records deposited in PubChem by Broad Institute.
Only some compounds are listed: those with a hit (about 5.8% of all), similar ones and a draw of the others.
Pf Dd2 growth – P. falciparum Dd2 growth inhibitors, primary screen, SYBR Green fluorescence, single dose replicates; 94,000 compounds, 2.3% hits; AID 1159554, 2015; 72 h; hits give low values; activity change, % at 10 µM; in the data active = activity change below about -80%; inconclusive = no clear call, values can overlap the other calls
T cruzi growth-1 – T. cruzi intracellular proliferation inhibitors, primary screen, cell-based, beta-gal Tulahuen parasites, NIH3T3 host, luminescence; T. cruzi beta-gal in NIH3T3, GalScreen luminescence, 90 h; inhibition, % at 8.34 µM; 77,000 compounds, 5.9% hits;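 active = mean inhibition above about 93%, with at least 55% of replicates each passing it, limit read from the data, passing the limit was not always enough; inconclusive = only one of those two conditions holds; inactive = neither condition holds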
KDM4C inh – inhibitors of GASC-1 (KDM4C) histone demethylase, primary screen, biochemical, single concentration HTS. 96,000 compounds, 0.15% hits. GST-KDM4C 2-372, H3K9me3 peptide, LANCE TR-FRET. Lysine-specific demethylase 4C (Homo sapiens), Q9H3R0. inhibition, % at 12.5 µM;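 active = mean replicate inhibition above about 25%, with at least 55% of replicates also reaching it, limit read from the data, passing the limit was not always enough; inconclusive = only one of those two conditions met; inactive = neither condition met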
Target sequence (Q9H3R0 2-372 limits assumed): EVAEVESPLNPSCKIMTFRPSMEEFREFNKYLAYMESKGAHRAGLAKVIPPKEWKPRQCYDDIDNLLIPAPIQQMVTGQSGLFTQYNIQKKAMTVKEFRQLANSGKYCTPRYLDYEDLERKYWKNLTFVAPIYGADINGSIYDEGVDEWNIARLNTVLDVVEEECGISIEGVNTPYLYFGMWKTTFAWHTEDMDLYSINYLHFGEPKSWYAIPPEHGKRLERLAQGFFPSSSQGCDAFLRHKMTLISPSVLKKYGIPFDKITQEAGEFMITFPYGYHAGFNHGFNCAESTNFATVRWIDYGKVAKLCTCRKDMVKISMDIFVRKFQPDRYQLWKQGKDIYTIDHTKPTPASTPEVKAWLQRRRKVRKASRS
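System: N-terminal GST-fused human GASC-1 (KDM4C) fragment, residues 2-372; amount: enzyme final amount 10 nM; incubation: reaction 30 min RT, detection step 1 h RT; medium: HEPES buffer, pH 7.5, plus ascorbate; technique: LANCE TR-FRET, Eu antibody, ULight-streptavidin, EDTA, ex 340 nm, em 618/671 nm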
IDH1 R132H inh – inhibitors of IDH1 R132H reductase, primary screen, biochemical, plate reader, single point | inhibition, % at 10 µM | Isocitrate dehydrogenase [NADP] cytoplasmic (Homo sapiens), O75874 | 70,000 compounds, 0.18% hits | diaphorase/resazurin fluorescence, 60 min | AID 624101, 2012; in the data active = inhibition above about 34%; inconclusive = no clear call, values can overlap the other calls; inactive = below about 11%;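 also: 0% = DMSO and 100% = no enzyme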
T cruzi growth-2 – T. cruzi intracellular proliferation inhibitors, confirmation, cell-based, NIH3T3 host, beta-gal parasite, luminescence, cherry-pick | shares compounds with T cruzi growth-1 | T. cruzi beta-gal in NIH3T3, GalScreen luminescence, 90 h | inhibition, % at 8.35 µM | 5,600 compounds, 72% hits | AID 651739, 2012;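 active = mean replicate inhibition above about 95% and at least 55% of replicates individually reaching it, limit read from the data; inconclusive = only one of the two criteria is met; inactive = neither criterion is met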
T cruzi growth-3 – inhibitors of intracellular T. cruzi replication, confirmation, NIH3T3 host cells, beta-gal parasites, cherry-pick, set 2; shares compounds with T cruzi growth-1; T. cruzi beta-gal in NIH3T3, GalScreen luminescence, 90 h; inhibition, % at 2.09 µM; AID 651740, 2012; 5,600 compounds, 21% hits;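 active = mean inhibition above about 95%, with at least 55% of replicates also reaching it, limit read from the data; inconclusive = meets just one of the two conditions; inactive = meets neither condition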;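 also: plate controls were neutral control median for no effect and positive control median for full effect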
NIH3T3 tox – cytotoxicity in mouse NIH/3T3 fibroblasts, confirmation, cytotoxicity control for T. cruzi proliferation inhibitor project, cell-based, cherry-pick, single point; shares compounds with T cruzi growth-1; NIH/3T3 viability, CellTiter-Glo ATP luminescence, 90 h; cytotoxicity (signal decrease), % at 8.35 µM; 5,600 compounds, 14% hits;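 active = mean signal decrease across replicates above about 35% based on untreated-well scatter, with enough replicates individually passing, limit read from the data; inconclusive = no rule stated though some were filed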;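 also: 0% = median of neutral control wells and 100% = median of positive control wells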
3T3 cytotox 2 – NIH/3T3 fibroblast cytotoxicity, confirmation, cytotoxicity control, cell-based, cherry-pick, single point, set 2 | shares compounds with T cruzi growth-1 | NIH/3T3 viability, CellTiter-Glo ATP luminescence, 90 h | inhibition, % at 24.9 µM | 5,600 compounds, 56% hits;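 active = mean loss of cell viability signal at or above a set limit, and enough replicates individually reaching it; inconclusive = meets only the mean limit or only the replicate share; inactive = meets neither condition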;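 also: 0% = median of neutral control wells and 100% = median of positive control wells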
* = called active by the depositor; ? = inconclusive; nt = no result shown.

SMILES	Pf Dd2 growth	T cruzi growth-1	KDM4C inh	IDH1 R132H inh	T cruzi growth-2	T cruzi growth-3	NIH3T3 tox	3T3 cytotox 2
C[C@H](CO)N1C[C@H](C)[C@@H](CN(C)Cc2ccc(C(=O)O)cc2)Oc2ncc(C#CCN(C)C)cc2C1=O	5	-21	3	-1	nt	nt	nt	nt
CO[C@@H]1CN(C)C(=O)c2cc(NC(=O)Nc3ccccc3)ccc2OC[C@H](C)N(C(=O)CC2CC2)C[C@H]1C	-13	-37	-1	0	nt	nt	nt	nt
C[C@H](CO)N1C[C@H](C)[C@H](CN(C)Cc2ccccn2)Oc2ncc(C#Cc3cccc(F)c3)cc2C1=O	-21	52	2	0	nt	nt	nt	nt
O=C(C[C@H]1CC[C@@H](NC(=O)Nc2cc(F)ccc2F)[C@H](CO)O1)Nc1ccc(-c2ccccc2)cc1	-7	132*	-2	0	106*	75	23	32*
OC[C@@H]1[C@H](c2ccc(C#Cc3ccccc3F)cc2)[C@H]2CN(Cc3cncnc3)CCCCN12	-76	118*	0	nt	103*	96*	44*	105*
CC(=O)N(C)C[C@H]1Oc2cc(C#CCN(C)C)ccc2S(=O)(=O)N([C@H](C)CO)C[C@@H]1C	21	?	0	2	?	91	-1	-10
COc1ccc(CN(C)C[C@H]2OCCCC[C@@H](C)Oc3ccc(NS(=O)(=O)c4ccc(OC)cc4)cc3C(=O)N([C@@H](C)CO)C[C@H]2C)cc1	-42	37	0	-1	nt	nt	nt	nt
C[C@@H]1CN([C@@H](C)CO)S(=O)(=O)c2ccc(C3=CCCC3)cc2O[C@H]1CN(C)S(=O)(=O)c1ccc(F)cc1	-59	116*	-1	0	97*	99*	27	27*
COc1cccc(-c2ccc3c(c2)O[C@H](CN(C)C(=O)C2CCCCC2)[C@H](C)CN([C@H](C)CO)S3(=O)=O)c1	-18	115*	0	nt	106*	98*	44*	87*
CCCC#Cc1ccc([C@H]2[C@H](C#N)N(C(=O)C3CC3)[C@H]2CO)cc1	-24	106*	-1	nt	107*	89	-4	32*
C[C@@H]1CN([C@@H](C)CO)C(=O)c2cc(C3=CCCC3)cnc2O[C@@H]1CN(C)Cc1ccccc1	-26	?	-1	-1	?	36	-11	17
CC(C)CC#Cc1ccc2c(c1)O[C@H](CN(C)Cc1cccnc1)[C@@H](C)CN([C@@H](C)CO)S2(=O)=O	nt	100*	1	22	93	102*	13	104*
COc1cccc(CN2CCCCN3[C@@H](CO)[C@@H](c4ccc(C#Cc5cccnc5)cc4)[C@@H]3C2)c1	-73	118*	0	nt	104*	?	27	104*
C[C@H](O)C#Cc1ccc2c(c1)O[C@@H](CN(C)Cc1ccc(-c3ccccc3)cc1)[C@@H](C)CN([C@@H](C)CO)S2(=O)=O	-32	86	-2	0	nt	nt	nt	nt
C[C@H]1CN([C@@H](C)CO)C(=O)c2cccc(NC(=O)c3nc4ccccc4s3)c2O[C@H]1CN(C)Cc1ccc(C(F)(F)F)cc1	?	?	-4	0	110*	65	34	96*
CO[C@H]1CN(C)C(=O)c2cc(NS(=O)(=O)c3cccc(F)c3)ccc2OC[C@H](C)N(Cc2cc(F)ccc2F)C[C@H]1C	-24	115*	-1	-1	108*	74	-18	105*
Cc1ccccc1-c1ccc([C@H]2[C@H]3CN(C(=O)Nc4ccccc4)CCCCN3[C@H]2CO)cc1	1	118*	0	nt	112*	30	15	34*
C[C@H](O)C#Cc1ccc2c(c1)O[C@H](CN(C)Cc1ccncc1)[C@@H](C)CN([C@@H](C)CO)S2(=O)=O	-62	71	-1	nt	nt	nt	nt	nt
CCCNC(=O)N1[C@H](C#N)[C@H](c2ccccc2)[C@H]1CO	-39	37	0	nt	nt	nt	nt	nt
CCc1cnc(N2[C@@H](C#N)[C@H](c3ccc(C#Cc4ccccc4F)cc3)[C@@H]2CO)s1	-44	110*	-1	nt	105*	94	11	2
COc1ccc2c3c(n(C)c2c1)[C@H](CO)N(C(=O)c1ccccn1)CC31CCN(C)CC1	11	nt	nt	nt	nt	nt	nt	nt
CCCN1C[C@@H](C)[C@H](OC)CN(C)C(=O)c2cc(NS(=O)(=O)c3ccccc3)ccc2OC[C@@H]1C	-5	-12	3	0	nt	nt	nt	nt
C[C@@H](O)C#Cc1ccc([C@H]2[C@@H](CO)N3CCCCN(S(=O)(=O)Cc4ccccc4)C[C@H]23)cc1	-16	45	-1	nt	nt	nt	nt	nt
O=C(NCC[C@@H]1CC[C@@H](NS(=O)(=O)c2ccccc2)[C@H](CO)O1)c1ccccc1F	-4	79	-1	0	nt	nt	nt	nt
Cc1cccc(-c2ccc([C@H]3[C@H]4CN(Cc5cncnc5)CCCCN4[C@H]3CO)cc2)c1	4	68	2	nt	nt	nt	nt	nt
SMILES	Pf Dd2 growth	T cruzi growth-1	KDM4C inh	IDH1 R132H inh	T cruzi growth-2	T cruzi growth-3	NIH3T3 tox	3T3 cytotox 2
CC(C)C#Cc1ccc2c(c1)O[C@H](CN(C)C(=O)c1cccnc1)[C@@H](C)CN([C@H](C)CO)S2(=O)=O	-12	92	3	0	nt	nt	nt	nt
CC(=O)N1CC(=O)N2[C@H](C1)[C@H](c1ccc(-c3ccncc3)cc1)[C@@H]2CO	21	nt	2	nt	nt	nt	nt	nt
COC(=O)c1ccccc1NC(=O)c1ccc(NC(=O)CSc2ccccc2)cc1	nt	nt	nt	0	nt	nt	nt	nt
Cc1ccc(S(=O)(=O)Nc2ccc3c(c2)C(=O)N([C@@H](C)CO)C[C@H](C)[C@@H](CN(C)C(=O)Nc2ccc(F)cc2)OCCCC[C@@H](C)O3)cc1	-82*	98*	0	1	107*	84	-10	23
CCC(=O)N1CC[C@H]2[C@H](CO)Nc3ccc(-c4ccccc4)cc3[C@H]21	4	33	-2	nt	nt	nt	nt	nt
COc1ccc2c3c([nH]c2c1)[C@@H](CO)N(C(=O)c1ccccc1)CC31CCN(C)CC1	-21	nt	-1	nt	nt	nt	nt	nt
COc1cccc(C#Cc2ccc3c(c2)O[C@@H](CN(C)C(C)=O)[C@H](C)CN([C@H](C)CO)S3(=O)=O)c1	-58	74	-1	-8	nt	nt	nt	nt
C[C@H]1CN([C@@H](C)CO)C(=O)c2cccc(NC(=O)Nc3ccc(C(F)(F)F)cc3)c2O[C@H]1CN(C)Cc1ccc(C(F)(F)F)cc1	-8	94	-1	nt	nt	nt	nt	nt
C[C@H](CO)N1C[C@H](C)[C@H](CN(C)C)Oc2cc(C#CC3CCCCC3)ccc2S1(=O)=O	-71	98*	1	0	106*	55	48*	103*
COc1cccc(C2CC(=O)NC(SCC(=O)Nc3ccccc3Cl)=C2C#N)c1OC (stereo not given)	nt	nt	nt	0	nt	nt	nt	nt
